From ChEMBL document CHEMBL2417522, “N-aryl-6-methoxy-1,2,3,4-tetrahydroquinolines: a novel class of antitumor agents targeting the colchicine site on tubulin” (Eur J Med Chem, 2013)
≈ marks a conversion by molar mass, not a printed value. Calls of active or inactive are those of the source. No cut-off for these calls is given here.

Legend:
KB [1] = assay: Cytotoxicity against human KB cells by SRB method; format: functional
A549 [2] = assay: Cytotoxicity against human A549 cells by SRB method; format: functional
DU-145 [3] = assay: Cytotoxicity against human DU145 cells by SRB method; format: functional
[4] = Cytotoxicity against human KBVIN cells by SRB method; format: functional
Tubulin (Homo sapiens) [5] = biological target: T1, Tubulin (Homo sapiens) (UniProt P68371+Q9H4B7+P0DPH7+P68366+Q13509+Q71U36+P04350+Q3ZCM7+P07437+P68363+Q9BQE3+Q6PEY2+Q13885+Q9BVA1+Q9BUF5); assay: Competitive inhibition of [3H]colchicine binding to tubulin (unknown origin) at 5 uM after 10 mins by radioligand displacement assay; format: protein-complex assay
Method in brief: (§1)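 [3H]colchicine binding: 1.0 µM tubulin, 5.0 µM [3H]colchicine and inhibitor at 5.0 or 1.0 µM, 10 min at 37 °C, when control binding reaches about 40–60% of maximum. […] Percent inhibition reported.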

[6] = Aqueous solubility of the compound at pH 7.4 after 4 hrs by HPLC-UV method; format: physicochemical; settings: buffer, pH 7.4, 4 h
Method in brief: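 Solubility at pH 7.4: DMSO stock (1.0 mg/mL) diluted into phosphate buffer, final DMSO 1%; stirred 4 h at rt, centrifuged; saturated supernatant quantified by HPLC–UV against a standard curve (50–0.20 µg/mL in ACN). Triplicate samples.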

[7] = […] partition coefficient, log P of the compound at pH 7.4 after 24 hrs by HPLC analysis; format: physicochemical
Method in brief: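 Compound dissolved at 1.0 mg/mL in […]. Log P taken from the ratio of HPLC peak areas in the […] and water phases.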

Tubulin = assay: Inhibition of tubulin assembly (unknown origin) preincubated for 15 mins followed by GTP addition measured after 20 mins by turbidimetric analysis; format: protein-complex assay, Homo sapiens
A549 [8] = assay: Cytotoxicity against human A549 cells at 60 uM by SRB method; format: functional, cell-based
KBVIN = assay: Cytotoxicity against human KBVIN cells at 60 uM by SRB method; format: functional, cell-based
DU-145 [9] = assay: Cytotoxicity against human DU145 cells at 60 uM by SRB method; format: functional, cell-based
KB [10] = assay: Cytotoxicity against human KB cells at 60 uM by SRB method; format: functional, cell-based
Tubulin (Homo sapiens) [11] = biological target: T1, Tubulin (Homo sapiens); assay: Competitive inhibition of [3H]colchicine binding to tubulin (unknown origin) at 1 uM after 10 mins by radioligand displacement assay; format: protein-complex assay; method in brief: as §1
Liver microsomes = assay: Half life in human liver microsomes at 1 uM by LC-MS analysis; format: ADME, Microsome

Row | SMILES | GI50 (KB [1]) | GI50 (A549 [2]) | GI50 (DU-145 [3]) | GI50 [4] | inhibition (Tubulin (Homo sapiens) [5]) | solubility [6] | logD at 24 h [7] | IC50 (Tubulin) | growth inhibition (GI) (A549 [8]) | growth inhibition (GI) (KBVIN) | growth inhibition (GI) (DU-145 [9]) | growth inhibition (GI) (KB [10]) | inhibition (Tubulin (Homo sapiens) [11]) | t1/2 (Liver microsomes)
1 | COC(=O)c1cc(Br)cc(N2CCCc3cc(OC)ccc32)c1 | 1370 nM | 1120 nM | 1280 nM | 1270 nM | – | – | – | – | – | – | – | – | – | –
2 | COc1ccc2c(c1)CCCN2c1cc(Br)cc(C(=O)NC2CC2)c1 | 160 nM | 170 nM | 150 nM | 190 nM | 75% | 0.26 µg/mL (≈ 0.648 µM) | 4.75 | 1000 nM | – | – | – | – | – | –
3 | CNC(=O)c1cc(Br)cc(N2CCCc3cc(OC)ccc32)c1 | 630 nM | 370 nM | 560 nM | 930 nM | – | – | – | – | – | – | – | – | – | –
4 | COC(=O)c1cc(Cl)cc(N2CCCc3cc(OC)ccc32)c1 | 2330 nM | 2230 nM | 1510 nM | 1780 nM | – | – | – | – | – | – | – | – | – | –
5 | COC(=O)c1ccc(Cl)cc1N(C)c1ccc(OC)cc1 | 1980 nM | 3360 nM | 1680 nM | 1890 nM | – | – | – | – | – | – | – | – | – | –
6 | COc1ccc(N(C)c2cc(Br)cc(C(=O)NC3CC3)c2)cc1 | 170 nM | – | – | – | 69% | 0.16 µg/mL (≈ 0.426 µM) | 4.33 | 1600 nM | – | – | – | – | – | –
7 | CNC(=O)c1cc(Cl)cc(N2CCCc3cc(OC)ccc32)c1 | 1040 nM | 740 nM | 1020 nM | 430 nM | – | – | – | – | – | – | – | – | – | –
8 | COC(=O)c1cc(Cl)cc(N(C)c2ccc(OC)cc2)c1 | 1610 nM | 1600 nM | 1460 nM | 1570 nM | – | – | – | – | – | – | – | – | – | –
9 | COC(=O)c1ccc(Cl)nc1N(C)c1ccc(OC)cc1 | 260 nM | 230 nM | 210 nM | 200 nM | – | – | – | – | – | – | – | – | – | –
10 | COc1ccc(N(C)c2cc(Br)cc(C(=O)O)c2)cc1 | – | – | – | – | – | – | – | – | inactive | inactive | inactive | inactive | – | –
11 | COc1ccc2c(c1)CCCN2c1cccc2ccccc12 | 15600 nM | 17800 nM | 14800 nM | 17600 nM | – | – | – | – | – | – | – | – | – | –
12 | COC(=O)c1cc(N(C)c2ccc(OC)cc2)cc(C(F)(F)F)c1 | 13500 nM | 15100 nM | 11500 nM | 13100 nM | – | – | – | – | – | – | – | – | – | –
13 | COc1ccc(N(C)c2cc(Cl)ccc2CO)cc1 | 19500 nM | 21700 nM | 16000 nM | 18100 nM | – | – | – | – | – | – | – | – | – | –
14 | CNC(=O)c1cc(Cl)cc(N(C)c2ccc(OC)cc2)c1 | 300 nM | 270 nM | 230 nM | 230 nM | – | – | – | – | – | – | – | – | – | –
15 | COc1ccc2c(c1)CCCN2c1nc(C)nc2ccccc12 | 11 nM | 18 nM | 15 nM | 18 nM | 98% | 7.67 µg/mL (≈ 25.1 µM) | 3.65 | 1000 nM | – | – | – | – | 89% | 25.19 min
16 | CNC(=O)c1cc(Br)cc(N(C)c2ccc(OC)cc2)c1 | 210 nM | 250 nM | 160 nM | 140 nM | 71% | 0.81 µg/mL (≈ 2.32 µM) | 4.02 | 2200 nM | – | – | – | – | – | –
17 | COc1ccc(N(C)c2cc(Br)cc(C(=O)NC3CCCC3)c2)cc1 | 120 nM | – | 110 nM | – | – | – | – | – | – | – | – | – | – | –
18 | COc1ccc2c(c1)CCCN2c1cc(C)nc2ccccc12 | 91 nM | 45 nM | 38 nM | 55 nM | 87% | 3.21 µg/mL (≈ 10.5 µM) | 3.98 | 1000 nM | – | – | – | – | 61% | 7.89 min
19 | COc1ccc(N(C)c2cc(Br)cc(C(=O)N(C)C)c2)cc1 | 6520 nM | 2830 nM | 3340 nM | 2380 nM | – | – | – | – | – | – | – | – | – | –
20 | CNC(=O)c1cc(N(C)c2ccc(OC)cc2)cc(C(F)(F)F)c1 | 12300 nM | 14700 nM | 11900 nM | 12600 nM | – | – | – | – | – | – | – | – | – | –
21 | CC(=O)O[C@H]1C(=O)[C@@]2(C)[C@H]([C@H](OC(=O)c3ccccc3)[C@]3(O)C[C@H](OC(=O)[C@H](O)[C@@H](NC(=O)c4ccccc4)c4ccccc4)C(C)=C1C3(C)C)[C@]1(OC(C)=O)CO[C@@H]1C[C@@H]2O [PACLITAXEL] | 6.4 nM | 7.6 nM | 6 nM | 1210 nM | – | – | – | – | – | – | – | – | – | –
22 | COC(=O)c1cc(Br)cc(N(C)c2ccc(OC)cc2)c1 | 1360 nM | 1240 nM | 970 nM | 1200 nM | – | – | – | – | – | – | – | – | – | –
23 | CNc1nc(N2CCCc3cc(OC)ccc32)c2ccccc2n1 | 25 nM | 27 nM | 23 nM | 29 nM | 95% | 7.21 µg/mL (≈ 22.5 µM) | 1.07 | 920 nM | – | – | – | – | 76% | 25.97 min
24 | COc1ccc2c(c1)CCCN2c1nc(Cl)nc2ccccc12 | – | – | 1.5 nM | – | 99% | – | 4.13 | 930 nM | – | – | – | – | 95% | –
25 | CNC(=O)c1ccc(Cl)cc1N(C)c1ccc(OC)cc1 | 188000 nM | 43200 nM | 98900 nM | 61000 nM | – | – | – | – | – | – | – | – | – | –
26 | COCc1ccc(Cl)cc1N(C)c1ccc(OC)cc1 | 5240 nM | 4530 nM | 3130 nM | 2850 nM | – | – | – | – | – | – | – | – | – | –
